The values below come from ChEMBL document CHEMBL3861973, “Caldoramide, a Modified Pentapeptide from the Marine Cyanobacterium Caldora penicillata” (J Nat Prod, 2016).

Assay [1] is described as follows: Cytotoxicity against human HCT116 cells assessed as reduction in cell viability measured after 48 hrs by ATPlite 1step luminescence assay. The assay is classed as functional, cell-based. The note with it: HCT-116, 48 h.
The nature of assay [2]: Cytotoxicity against human HIF1alpha and HIF2alpha deficit HCT116 cells assessed as reduction in cell viability measured after 48 hrs by ATPlite 1step luminescence assay. The note with it: HCT-116, 48 h. The assay is classed as functional, cell-based. For orientation: Cellular ATP, detected with luciferase, serves as a proxy for viable cell number.
A short description of assay [3]: Cytotoxicity against oncogenic KRAS knockout human HCT116 cells expressing wild type KRAS assessed as reduction in cell viability measured after 48 hrs by ATPlite 1step luminescence assay. In kind it is functional, cell-based. The settings on record: HCT-116, 48 h.
Assay [4] in a line: Cytotoxicity against human HIF1alpha and HIF2alpha deficit HCT116 cells assessed as reduction of cell viability measured after 48 hrs by ATPlite 1step luminescence assay relative to parental HCT116 cells. The settings on record: HCT-116, 48 h. In kind it is functional.
Assay [5] is described as follows: Cytotoxicity against oncogenic KRAS knockout human HCT116 cells expressing wild type KRAS assessed as reduction in cell viability measured after 48 hrs by ATPlite 1step luminescence assay relative to parental HCT116 cells. The note with it: HCT-116, 48 h. In kind it is functional.
Assay [6] in a line: Cytotoxicity against human HCT116 cells assessed as reduction in cell viability measured after 48 hrs by MTT assay. In kind it is functional, cell-based. The settings on record: HCT-116, 48 h. In short, it runs like this: (§1)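 Parental HCT116, HIF-1α/HIF-2α double-knockout and oncogenic-KRAS-knockout (wild-type KRAS) isogenic lines grown in DMEM + 10% FBS, 37 °C, 5% CO2. Seeded at 10,000 cells/well; compound added at various concentrations 24 h later.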
For orientation: Tetrazolium dyes change colour on reduction, which living cells bring about.

Assay [7] in a line: Cytotoxicity against human HIF1alpha and HIF2alpha deficit HCT116 cells assessed as reduction in cell viability measured after 48 hrs by MTT assay. The assay is classed as functional, cell-based. The note with it: HCT-116, 48 h. In short, it runs like this:
as §1

The nature of assay [8]: Cytotoxicity against oncogenic KRAS knockout human HCT116 cells assessed as reduction in cell viability measured after 48 hrs by MTT assay. In kind it is functional, cell-based. The settings on record: HCT-116, 48 h. The gist of the method:
as §1

A short description of assay [9]: Cytotoxicity against human HIF1alpha and HIF2alpha deficit HCT116 cells assessed as reduction in cell viability measured after 48 hrs by MTT assay relative to parental HCT116 cells. The assay is classed as functional. The note with it: HCT-116, 48 h. The gist of the method: (§2)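 Same isogenic HCT116 MTT set-up: cells in DMEM + 10% FBS at 37 °C, 5% CO2, 10,000 cells/well, dosed at graded concentrations after 24 h, MTT read 48 h post-treatment. Maximum efficacy in each knockout line expressed as percent of that in parental HCT116.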

Assay [10] in a line: Cytotoxicity against oncogenic KRAS knockout human HCT116 cells expressing wild type KRAS assessed as reduction in cell viability measured after 48 hrs by MTT assay relative to parental HCT116 cells. In kind it is functional. The note with it: HCT-116, 48 h. In short, it runs like this:
as §2

For assay [11], the system named is HCT-116. The assay is described as follows: Selectivity ratio of IC50 for human HIF1alpha and HIF2alpha deficit HCT116 cells to IC50 for human HCT116 cells. In kind it is functional.
Assay [12] concerns HCT-116. The assay is described as follows: Selectivity ratio of IC50 for oncogenic KRAS knockout human HCT116 cells to IC50 for human HCT116 cells. In kind it is functional.

What is called IC50 is the concentration that gives 50% inhibition. In the case of `CCCCCCCC(=O)SCC/C=C/[C@@H]1CC(=O)NCc2nc(cs2)C2=N[C@@](C)(CS2)C(=O)N[C@@H](C(C)C)C(=O)O1` [LARGAZOLE], the IC50 in [1] came out at 6.41 nM; in assay [2] it was 18 nM; in assay [3], 3.7 nM. Also, the Emax in assay [4] is 70%; in assay [5], 67%.
Take `CC[C@H](C)[C@@H](C(=O)N1C(=O)C=C(OC)[C@@H]1Cc1ccccc1)N(C)C(=O)[C@H](C(C)C)N(C)C(=O)[C@@H](NC(=O)[C@H](C(C)C)N(C)C)C(C)C`: the IC50 in [6] came to 3900 nM; in [7] it was 5200 nM; in assay [8] it was 8600 nM. Moreover, the figures for the Emax in [9] and in [10] were 67% and 100%, respectively.
Turning to `CC[C@H](C)[C@@H]([C@@H](CC(=O)N1CCC[C@H]1[C@H](OC)[C@@H](C)C(=O)N[C@@H](Cc1ccccc1)c1nccs1)OC)N(C)C(=O)[C@@H](NC(=O)[C@H](C(C)C)N(C)C)C(C)C` [DOLASTATIN-10], the IC50 in [1] was 0.48 nM; in [2], 65 nM; in [3] it was 24 nM. Besides, the Emax in assay [4] was found to be 74%; in assay [5], 83%. The “Ratio IC50” value in the assay on HCT-116 [11] and in the assay on HCT-116 [12] was over 50 each time.
